Source: ChEMBL document CHEMBL5058577, “EUbOPEN Chemogenomics Library 2 (Multiplex)” (2022)

Tested on: U2OS
Assay: Multiplex assay against U2OS
Assay type: toxicity, cell-based
Conditions: human
Method in brief: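 At seeding, live cells were stained with Hoechst33342, BioTracker Green Microtubule Cytoskeleton Dye, MitoTracker Red and Annexin V Alexa Fluor 680. After compound addition they were imaged on a CQ1 microscope at 37°C and 5% CO2, and CellPathfinder machine-learning gating sorted them into Hoechst high-intensity objects or normal cells, with normal cells further split into healthy, pyknosed or fragmented nuclei and pyknosed cells into mitotic or apoptotic. Tubulin, mitochondrial-mass and membrane-permeability phenotypes are given as per cents of cells with healthy nuclei.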

[1] = 12 h, 1 µM, compound concentration 1 uM, replicate 1
[2] = 12 h, 1 µM, compound concentration 1 uM, replicate 2
[3] = 12 h, 10 µM, compound concentration 10 uM, replicate 1
[4] = 12 h, 10 µM, compound concentration 10 uM, replicate 2
[5] = 24 h, 1 µM, compound concentration 1 uM, replicate 1
[6] = 24 h, 1 µM, compound concentration 1 uM, replicate 2
[7] = 24 h, 10 µM, compound concentration 10 uM, replicate 1
[8] = 24 h, 10 µM, compound concentration 10 uM, replicate 2
[9] = 48 h, 1 µM, compound concentration 1 uM, replicate 1
[10] = 48 h, 1 µM, compound concentration 1 uM, replicate 2
[11] = 48 h, 10 µM, compound concentration 10 uM, replicate 1
[12] = 48 h, 10 µM, compound concentration 10 uM, replicate 2

CN(C)c1ccnc2sc3c(=O)n(N4CCCCCC4)cnc3c12
Population Apoptotic (%) [1]: 81% | Population Fragmented Nuclei (%) [1]: 19% | Population Healthy Nuclei (%) [1]: 72% | Population Hoechst High Intensity Objects (%) [1]: 1% | Population Membrane Permeable-Phenotype (%) [1]: 4% | Population Mitochondria Different-Phenotype (%) [1]: 2% | Population Mitotic Cells (%) [1]: 18% | Population Normal (%) [1]: 98% | Population Pyknosed Nuclei (%) [1]: 7% | Population Tubulin-Different-Phenotype (%) [1]: 2% | Total Cell Count [1]: 284 | Population Apoptotic (%) [2]: 87% | Population Fragmented Nuclei (%) [2]: 16% | Population Healthy Nuclei (%) [2]: 77% | Population Membrane Permeable-Phenotype (%) [2]: 6% | Population Mitotic Cells (%) [2]: 12% | Population Pyknosed Nuclei (%) [2]: 6% | Total Cell Count [2]: 132 | Population Apoptotic (%) [3]: 41% | Population Fragmented Nuclei (%) [3]: 30% | Population Healthy Nuclei (%) [3]: 56% | Population Hoechst High Intensity Objects (%) [3]: 4% | Population Membrane Permeable-Phenotype (%) [3]: 30% | Population Mitochondria Different-Phenotype (%) [3]: 14% | Population Mitotic Cells (%) [3]: 58% | Population Normal (%) [3]: 95% | Population Pyknosed Nuclei (%) [3]: 12% | Population Tubulin-Different-Phenotype (%) [3]: 20% | Total Cell Count [3]: 249 | Population Apoptotic (%) [4]: 88% | Population Fragmented Nuclei (%) [4]: 18% | Population Healthy Nuclei (%) [4]: 71% | Population Hoechst High Intensity Objects (%) [4]: 5% | Population Membrane Permeable-Phenotype (%) [4]: 23% | Population Mitochondria Different-Phenotype (%) [4]: 27% | Population Mitotic Cells (%) [4]: 11% | Population Normal (%) [4]: 94% | Population Pyknosed Nuclei (%) [4]: 9% | Population Tubulin-Different-Phenotype (%) [4]: 22% | Total Cell Count [4]: 101 | Population Apoptotic (%) [5]: 87% | Population Fragmented Nuclei (%) [5]: 16% | Population Healthy Nuclei (%) [5]: 72% | Population Hoechst High Intensity Objects (%) [5]: 2% | Population Membrane Permeable-Phenotype (%) [5]: 3% | Population Mitochondria Different-Phenotype (%) [5]: 3% | Population Mitotic Cells (%) [5]: 12% | Population Normal (%) [5]: 97% | Population Pyknosed Nuclei (%) [5]: 10% | Population Tubulin-Different-Phenotype (%) [5]: 1% | Total Cell Count [5]: 326 | Population Apoptotic (%) [6]: 72% | Population Fragmented Nuclei (%) [6]: 15% | Population Healthy Nuclei (%) [6]: 76% | Population Membrane Permeable-Phenotype (%) [6]: 6% | Population Mitotic Cells (%) [6]: 27% | Population Pyknosed Nuclei (%) [6]: 7% | Population Tubulin-Different-Phenotype (%) [6]: 4% | Total Cell Count [6]: 150 | Population Apoptotic (%) [7]: 68% | Population Fragmented Nuclei (%) [7]: 28% | Population Healthy Nuclei (%) [7]: 56% | Population Hoechst High Intensity Objects (%) [7]: 4% | Population Membrane Permeable-Phenotype (%) [7]: 22% | Population Mitochondria Different-Phenotype (%) [7]: 15% | Population Mitotic Cells (%) [7]: 31% | Population Normal (%) [7]: 95% | Population Pyknosed Nuclei (%) [7]: 15% | Population Tubulin-Different-Phenotype (%) [7]: 14% | Total Cell Count [7]: 260 | Population Apoptotic (%) [8]: 100% | Population Fragmented Nuclei (%) [8]: 11% | Population Healthy Nuclei (%) [8]: 75% | Population Hoechst High Intensity Objects (%) [8]: 3% | Population Membrane Permeable-Phenotype (%) [8]: 23% | Population Mitochondria Different-Phenotype (%) [8]: 25% | Population Mitotic Cells (%) [8]: 0% | Population Normal (%) [8]: 96% | Population Pyknosed Nuclei (%) [8]: 13% | Population Tubulin-Different-Phenotype (%) [8]: 24% | Total Cell Count [8]: 108 | Population Apoptotic (%) [9]: 90% | Population Fragmented Nuclei (%) [9]: 17% | Population Healthy Nuclei (%) [9]: 74% | Population Hoechst High Intensity Objects (%) [9]: 2% | Population Membrane Permeable-Phenotype (%) [9]: 4% | Population Mitochondria Different-Phenotype (%) [9]: 1% | Population Mitotic Cells (%) [9]: 9% | Population Normal (%) [9]: 97% | Population Pyknosed Nuclei (%) [9]: 8% | Population Tubulin-Different-Phenotype (%) [9]: 2% | Total Cell Count [9]: 486 | Population Apoptotic (%) [10]: 92% | Population Fragmented Nuclei (%) [10]: 15% | Population Healthy Nuclei (%) [10]: 72% | Population Membrane Permeable-Phenotype (%) [10]: 5% | Population Mitochondria Different-Phenotype (%) [10]: 5% | Population Mitotic Cells (%) [10]: 7% | Population Pyknosed Nuclei (%) [10]: 11% | Total Cell Count [10]: 239 | Population Apoptotic (%) [11]: 68% | Population Fragmented Nuclei (%) [11]: 28% | Population Healthy Nuclei (%) [11]: 57% | Population Hoechst High Intensity Objects (%) [11]: 4% | Population Membrane Permeable-Phenotype (%) [11]: 15% | Population Mitochondria Different-Phenotype (%) [11]: 11% | Population Mitotic Cells (%) [11]: 31% | Population Normal (%) [11]: 95% | Population Pyknosed Nuclei (%) [11]: 14% | Population Tubulin-Different-Phenotype (%) [11]: 7% | Total Cell Count [11]: 325 | Population Apoptotic (%) [12]: 72% | Population Fragmented Nuclei (%) [12]: 15% | Population Healthy Nuclei (%) [12]: 61% | Population Hoechst High Intensity Objects (%) [12]: 9% | Population Membrane Permeable-Phenotype (%) [12]: 21% | Population Mitochondria Different-Phenotype (%) [12]: 19% | Population Mitotic Cells (%) [12]: 27% | Population Normal (%) [12]: 90% | Population Pyknosed Nuclei (%) [12]: 22% | Population Tubulin-Different-Phenotype (%) [12]: 23% | Total Cell Count [12]: 140
